Legend:
MC-38 = test: Antitumor activity against the subcutaneously implanted C38 colon tumor in mice.; assay type: functional, Mus musculus; set-up: concentration or dose not given beside the values
Method in brief: (§1)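 Colon 38 fragments were implanted sc in BDF1 mice and grown to 4-8 mm diameter. Each mouse then got a single ip dose of the sodium salt in water, with light excluded. Doses rose in 1.5-fold steps up to 750 mg/kg or the maximum tolerated dose. Tumors were removed 24 h later, formalin-fixed, and sections were stained with hematoxylin/eosin. Necrosis was scored: ++ >90%, + 50-90%, − <50%. Groups of five mice, with 2-3 independent determinations per dose.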

Mus musculus [1] = test: Minimum dose required when administered intraperitoneally in mice as the sodium salt in water in a single dose.; assay type: functional
Method in brief: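 The minimum dose giving the cited necrosis level in sc colon 38 tumors (4-8 mm) in BDF1 mice. It was taken from a full dose profile at 1.5-fold intervals, given as a single ip dose of the sodium salt in water. The ceiling was 750 mg/kg or the maximum tolerated dose, defined as the highest dose causing no deaths in 24 h. Tumor histology was read at 24 h.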

Mus musculus [2] = test: Compound was evaluated in vivo, for antitumor activity, against the subcutaneously implanted C38 colon tumor in mice; 50-90%; assay type: functional; method in brief: as §1
Mus musculus [3] = test: Compound was evaluated in vivo, for antitumor activity, against the subcutaneously implanted C38 colon tumor in mice; 50-90%

Structure (SMILES) | Activity (MC-38) | minimum dose giving tumor necrosis (Mus musculus [1]) | Activity (Mus musculus [2]) | Activity (Mus musculus [3])
O=C(O)Cc1cccc2c(=O)c3cccc(Cl)c3oc12 | 90% | 150 mg/kg |  | 
O=C(O)Cc1cccc2c(=O)c3ccccc3oc12 | >90% | 220 mg/kg |  | 
Cc1cccc2c(=O)c3cccc(CC(=O)O)c3oc12 | >90% | 30 mg/kg |  | 
Cc1c(N(C)C)ccc2c(=O)c3cccc(CC(=O)O)c3oc12 |  | 45 mg/kg |  | 
O=C(O)Cc1cccc2c(=O)c3ccc4c(c3oc12)CCC4 | >90% | 45 mg/kg |  | 
Cc1cccc2c(=O)c3c(C)ccc(CC(=O)O)c3oc12 | >90% | 65 mg/kg |  | 
Cc1c(Br)ccc2c(=O)c3cccc(CC(=O)O)c3oc12 | >90% | 45 mg/kg |  | 
O=C(O)Cc1cccc2c(=O)c3ccc4ccccc4c3oc12 | >90% | 65 mg/kg |  | 
Cc1cc(CC(=O)O)c2oc3c(C)cccc3c(=O)c2c1 | >90% | 220 mg/kg |  | 
COc1ccc2c(=O)c3cccc(CC(=O)O)c3oc2c1C | >90% | 30 mg/kg |  | 
Cc1c(Cl)ccc2c(=O)c3cccc(CC(=O)O)c3oc12 | >90% | 30 mg/kg |  | 
O=C(O)Cc1cccc2c(=O)c3cc4ccccc4cc3oc12 |  | 330 mg/kg | 50% | 
Cc1c(F)ccc2c(=O)c3cccc(CC(=O)O)c3oc12 | >90% | 45 mg/kg |  | 
Cc1ccc2c(=O)c3cccc(CC(=O)O)c3oc2c1Cl | >90% | 100 mg/kg |  | 
O=C(O)Cc1cccc2c(=O)c3ccc(Cl)c(Cl)c3oc12 |  | 100 mg/kg |  | 50%
Cc1ccc2c(=O)c3cccc(C)c3oc2c1CC(=O)O | >90% | 45 mg/kg |  | 
O=C(O)Cc1cccc2c(=O)cc(-c3ccccc3)oc12 [MITOFLAXONE] | >90% | 330 mg/kg |  | 
Cc1ccc2c(=O)c3cccc(CC(=O)O)c3oc2c1C [VADIMEZAN] | >90% | 30 mg/kg |  | 

Reference: ChEMBL document CHEMBL1125725, “Potential antitumor agents. 61. Structure-activity relationships for in vivo colon 38 activity among disubstituted 9-oxo-9H-xanthene-4-acetic acids” (1991)
